Results pooled from the literature.
Each line is one published result; the experiments were not run side by side.

CC(C)N(c1ccc(Cl)c(F)c1)c1ccc(NC(=O)CN(C)c2ccccc2N2CCCC2=O)cn1  solubility (PBS; pH 7.4): 9.6 µM
COc1ccc(Nc2cnnc3cc(-c4cnc(N5CCCN(C)CC5)nc4)ccc23)cc1Cl  solubility (aqueous buffer; pH 7.4, 25 °C): 1000 µM
O=C(O)c1cc(-c2ccc(-n3ccnn3)cc2)cc(-n2cc(-c3ccc(C(F)(F)F)cc3)nn2)c1  solubility (aqueous buffer; pH 4): 0.74 µg/mL
CN1CCN(c2cccc(-c3ccc4ncnc(Nc5ccc(Cl)c(C(F)(F)F)c5)c4c3)c2)CC1  solubility (aqueous buffer; pH 7.4, 25 °C): < 1.4 µM
O=C([O-])CN1CCNCCN(CC(=O)[O-])CCNCC1.[Mn+2]  solubility (water): 470000 µg/mL
O=c1c2c(F)cc(Cl)cc2[nH]c2cccc(Oc3ccc(OC(F)(F)F)cc3)c12  solubility (absorbance; aqueous buffer; 90 min, pH 7.4): 32.3 µM
CN(CC(=O)Nc1ccc(N(C)c2ccc(Cl)c(F)c2)cc1)c1ccccc1N1CCCC1=O  solubility (PBS; pH 7.4): < 2.5 µM
Cc1ccccc1CN1C(=O)C2=C(CCN(Cc3ccccc3)C2)N2CCN=C12  solubility (shake flask; aqueous buffer; pH 5): 6020 µg/mL
N[C@@H]1COc2ccc(-c3cccc(COc4ccccc4C(Nc4ccc5oc(=O)[nH]c5c4)C(=O)O)c3)cc21 (mixture of isomers)  solubility (aqueous buffer; pH 6.8): 200 µM
O=c1c2ccc(Oc3ccc(OC(F)(F)F)cc3)cc2[nH]c2cc(F)c(Cl)cc12  solubility (absorbance; aqueous buffer; 90 min, pH 7.4): < 3.12 µM
CCOC(=O)C1=C(CN2CCOCC2)NC(c2nccs2)=NC1c1ccc(F)cc1Br (stereo not drawn)  solubility (HPLC; aqueous buffer; pH 7.4): < 1 µg/mL
Cc1cc(-c2ccnc3[nH]cc(F)c23)cc(F)c1[C@@]1(O)[C@H](C)CN(C(=O)CN)C[C@@H]1C  solubility (aqueous buffer): 11.9 µg/mL
Cn1cc(-c2ccc3c(Cl)cn(CC(=O)Nc4ccccc4Cl)c3c2)cn1  solubility (PBS; pH 7.4): < 2.7 µM
OCc1ccc(-c2nn(Cc3ccccc3)c3ccccc23)o1  solubility (aqueous buffer; 6 h, pH 7.4): 3 µg/mL
CNS(=O)(=O)c1ccc(Nc2ncc(C(F)(F)F)c(N3CCC(C)(O)CC3)n2)c(C)c1  solubility (PBS; 2 h, pH 7.4): 2.7 µM
Cc1ccc(Oc2ccc(NC(=O)COc3ccccc3N3CCCC3=O)cc2)cc1  solubility (PBS; pH 7.4): 4.2 µM
CCOc1ccc(Nc2c3c(nc4ccccc24)CCC3)cc1  solubility (simulated gastric fluid; 30 min, pH 2, acidic): > 100 µg/mL
NCc1ccc(-c2nn(Cc3ccccc3)c3ccccc23)o1  solubility (aqueous buffer; 6 h, pH 7.4): > 45 µg/mL
Cc1ccc(N(C)c2ccc(NC(=O)CN(C)c3cccnc3N3CCCC3=O)cc2)cc1  solubility (PBS; pH 7.4): 16 µM
CNS(=O)(=O)c1ccc(Nc2ncc(C(F)(F)F)c([C@H]3CC[C@](C)(O)CC3)n2)c(C)c1  solubility (PBS; 2 h, pH 7.4): 0.4 µM
Clc1ccc(Nc2ncnc3ccc(-c4cccc(N5CCOCC5)c4)cc23)cc1Cl  solubility (aqueous buffer; pH 7.4, 25 °C): 4 µM
CC[C@H]1OC(=O)[C@H](C)[C@@H](O[C@H]2C[C@@](C)(OC)[C@@H](O)[C@H](C)O2)[C@H](C)[C@@H](O[C@@H]2O[C@H](C)C[C@H](N(C)C)[C@H]2O)[C@](C)(O)C[C@@H](C)C(=O)[C@H](C)[C@@H](O)[C@]1(C)O  solubility (aqueous buffer; 18 h, pH 7.4): 664 µM
C[C@H]1CN(c2cccc(-c3ccc4ncnc(Nc5ncco5)c4c3)c2)CCO1  solubility (aqueous buffer; pH 7.4, 25 °C): 6 µM
CCOC(=O)C1=C(CN2CCC[C@@H]2C(=O)Nc2ccc(B(O)O)cc2)NC(c2nccs2)=N[C@H]1c1ccc(F)cc1Br  solubility (HPLC; aqueous buffer; pH 2): 257 µg/mL
Cc1cc(/C=C/C#N)cc(C)c1Nc1ccnc(Nc2ccc(C#N)cc2)n1  solubility (water; 24 h, 37 °C): 0.2 µg/mL
OCc1ccc(-c2nn(Cc3ccncc3)c3ccccc23)o1  solubility (aqueous buffer; 6 h, pH 7.4): > 45 µg/mL
Cc1nc(Nc2ncnc3ccc(-c4cccc(N5CCOCC5)c4)cc23)oc1C  solubility (aqueous buffer; pH 7.4, 25 °C): 0.2 µM
O=C(O)Cc1ccccc1Nc1c(Cl)cccc1Cl  solubility (FaSSIF): 324 µM
Cc1ccc(Oc2ccc(NC(=O)CN(C)c3ccccc3N3CCCC3=O)cc2)cc1  solubility (PBS; pH 7.4): 4.8 µM
OCc1ccc(-c2nn(Cc3ccccn3)c3ccccc23)o1  solubility (aqueous buffer; 6 h, pH 7.4): > 45 µg/mL
Clc1ccc(Nc2ncnc3ccc(-c4cccc(N5CCOCC5)c4)cc23)cc1  solubility (aqueous buffer; pH 7.4, 25 °C): < 0.4 µM
O=C(O)c1cc(-c2ccc(-n3ccnn3)cc2)c2ccc(-c3ccc(C(F)(F)F)cc3)cc2c1  solubility (aqueous buffer; pH 7.4): 9.1 µg/mL
CCCN1C(=O)COc2ccc(S(=O)(=O)Nc3cc(OC)ccc3OC)cc21  solubility (PBS; 8 h, pH 7.4): 100 µM
CN1CCC(Nc2ncnc3ccc(-c4cccc(N5CCOCC5)c4)cc23)CC1  solubility (aqueous buffer; pH 7.4, 25 °C): 928 µM
O=C(CCCCCCC(=O)Nc1ccccc1)NO  solubility (water): 720 µg/mL
CN1CCN(c2ccc(-c3ccc4nncc(Nc5ccc(OC(F)(F)F)cc5)c4c3)cc2)CC1  solubility (aqueous buffer; pH 7.4, 25 °C): 2.5 µM
NCc1ccc(-c2nn(Cc3ccccn3)c3cccnc23)o1  solubility (aqueous buffer; 6 h, pH 7.4): > 30 µg/mL
O=c1c2c([nH]c3cc(Oc4ccc(OC(F)(F)F)cc4)ccc13)CCCC2  solubility (absorbance; aqueous buffer; 90 min, pH 7.4): 18.5 µM
COc1ccc(Cn2cc(CO[C@@H]3O[C@H]4[C@H](OC[C@H]4O)[C@H]3O)nn2)cc1  solubility (PBS; pH 7.4): 198 µM
CNS(=O)(=O)c1ccc(Nc2ncc(C(F)(F)F)c(N3CCC[C@](C)(O)C3)n2)c(C)c1  solubility (FaSSIF; 2 h): 194 µM
O=C(Nc1ccc(OC(F)(F)F)cc1)N[C@H]1CC[C@H](Oc2ccc(C(=O)O)cc2)CC1  solubility (simulated gastric fluid; 10 min, pH 1, 37 °C, acidic): 0.0002 µg/mL
O=c1c2ccc(OCc3ccc(C(F)(F)F)cc3)cc2[nH]c2cc(Cl)cc(F)c12  solubility (absorbance; aqueous buffer; 90 min, pH 7.4): < 3.12 µM
OCc1ccc(-c2nn(Cc3ccccc3)c3cccnc23)o1  solubility (aqueous buffer; 6 h, pH 7.4): > 45 µg/mL
CCCN(CCC)CCCOc1ccc2c(=O)c3c([nH]c2c1)CCCC3  solubility (absorbance; aqueous buffer; 90 min, pH 7.4): > 500 µM
FC(F)(F)c1cc(Nc2ncnc3ccc(-c4cccc(N5CCOCC5)c4)cc23)ccc1Cl  solubility (aqueous buffer; pH 7.4, 25 °C): < 0.7 µM
